Assay results reported in ChEMBL document CHEMBL1153741, “Antineoplastic agents. 556. Isolation and structure of Coprinastatin 1 from Coprinus cinereus” (2010).
Converted amounts (≈) assume the structure as drawn. The source made the active and inactive calls. The rule behind the calls is not given here.

What was measured:
P388 = assay: Cytotoxicity against mouse P388 cells; assay type: functional
[1] = tested on: Stenotrophomonas maltophilia; assay: Antibacterial activity against Stenotrophomonas maltophilia ATCC 13637 by broth microdilution assay; assay type: functional, organism-based
Method in brief: (§1)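 Samples reconstituted in a small volume of sterile DMSO and diluted in the appropriate medium immediately before testing by established broth microdilution. MIC taken as the lowest concentration that inhibited all visible growth of the test organism (optically clear wells). Assays were repeated on separate days.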

Micrococcus luteus = assay: Antibacterial activity against Micrococcus luteus Presque Isle 456 by broth microdilution assay; assay type: functional, organism-based; method in brief: as §1
Staphylococcus aureus = assay: Antibacterial activity against Staphylococcus aureus ATCC 29213 by broth microdilution assay; assay type: functional, organism-based; method in brief: as §1
Escherichia coli = assay: Antibacterial activity against Escherichia coli ATCC 25922 by broth microdilution assay; assay type: functional, organism-based; method in brief: as §1
Enterobacter cloacae = assay: Antibacterial activity against Enterobacter cloacae ATCC 13047 by broth microdilution assay; assay type: functional, organism-based; method in brief: as §1
Enterococcus faecalis = assay: Antibacterial activity against Enterococcus faecalis ATCC 29212 by broth microdilution assay; assay type: functional, organism-based; method in brief: as §1
Streptococcus pneumoniae = assay: Antibacterial activity against Streptococcus pneumoniae ATCC 6303 by broth microdilution assay; assay type: functional, organism-based; method in brief: as §1
Neisseria gonorrhoeae = assay: Antibacterial activity against Neisseria gonorrhoeae ATCC 49226 by broth microdilution assay; assay type: functional; method in brief: as §1
Candida albicans = assay: Antifungal activity against Candida albicans ATCC 90028 by broth microdilution assay; assay type: functional, organism-based; method in brief: as §1
Cryptococcus neoformans = assay: Antifungal activity against Cryptococcus neoformans ATCC 90112 by broth microdilution assay; assay type: functional, organism-based; method in brief: as §1

Row | SMILES | Activity (P388) | Activity [1] | Activity (Micrococcus luteus) | Activity (Staphylococcus aureus) | Activity (Escherichia coli) | Activity (Enterobacter cloacae) | Activity (Enterococcus faecalis) | Activity (Streptococcus pneumoniae) | Activity (Neisseria gonorrhoeae) | Activity (Candida albicans) | Activity (Cryptococcus neoformans) | EC50 (P388; read-out: ED50 (the source's name)) [µg/mL] | MIC (Neisseria gonorrhoeae) [µg/mL]
1 | Cc1c(O)c2c(c(C)c1CCO)C[C@@](C)(CO)C2 | inactive | inactive | inactive | inactive | inactive | inactive | inactive | inactive | inactive | inactive | inactive | – | –
2 | CC(=O)c1cccc2oc(=O)[nH]c12 | inactive | inactive | inactive | inactive | inactive | inactive | inactive | inactive | inactive | inactive | inactive | – | –
3 | Cc1c(O)c2c(c(C)c1CCO)CC(C)(C)C2 | inactive | inactive | inactive | inactive | inactive | inactive | inactive | inactive | inactive | inactive | inactive | – | –
4 | Cc1c(O)c2c(c(C)c1CCO)C[C@](C)(CO)C2 | inactive | inactive | inactive | inactive | inactive | inactive | inactive | inactive | inactive | inactive | inactive | – | –
5 | C=C1[C@@H](O)[C@@H]2C[C@](C)(CO)CC2=C(C)C12CC2 [COPRINASTATIN 1] | – | inactive | inactive | inactive | inactive | inactive | inactive | inactive | – | inactive | inactive | 5.3 (≈ 22.6 µM) | 32 (≈ 137 µM)
6 | C=C1[C@@H](O)[C@@H]2CC(C)(C)CC2=C(CO)C12CC2 | inactive | inactive | inactive | inactive | inactive | inactive | inactive | inactive | inactive | inactive | inactive | – | –
